{"data": "Measurements pooled from the literature", "target": "MAP kinase-activated protein kinase 5 (MAPKAPK5, Homo sapiens, UniProt Q8IW41)", "note": "Each line is one published result; the experiments were not run side by side."}
{"Compound": "CCCOc1ccc(OC)c(F)c1C(=O)c1ccc(C(=O)N[C@@H]2CNC[C@H]2NC(=O)c2ccc3[nH]ncc3c2)cc1", "observed": "enzyme activity", "mode": "inhibitor", "tested at": "10 µM", "endpoint": "remaining activity", "result": "91%"}
{"Compound": "Oc1ccc(-c2nc(-c3ccncc3)c(-c3ccc(F)cc3)[nH]2)cc1", "observed": "cell-free assay", "tested at": "0.5 µM", "endpoint": "remaining signal", "result": "102%"}
{"Compound": "CC(=O)C1=C(C)N(c2cccc(C(F)(F)F)c2)C(=O)N[C@@H]1c1ccc(C#N)nc1", "observed": "cell-free assay", "technique": "competition with immobilised ligand", "tested at": "1 µM", "endpoint": "remaining binding", "result": "100%"}
{"Compound": "Cc1cnc(NC2CCOCC2)nc1-n1cnc(C(=O)NC(CN)c2cc(F)cc(Cl)c2)c1 (stereo not drawn)", "observed": "enzyme activity", "mode": "inhibitor", "technique": "radiometric", "tested at": "1 µM", "endpoint": "remaining activity", "result": "114%"}
{"Compound": "CNCc1ccc(-c2cc(-c3nc(-c4ccc(S(=O)(=O)C(C)C)cc4)cnc3N)on2)cc1", "observed": "enzyme activity", "mode": "inhibitor", "tested at": "0.4 µM", "endpoint": "inhibition", "result": "0%"}
{"Compound": "O=C(Nc1cnn(-c2csc(C(=O)NC3COC3)c2)c1)Nc1ccccc1Cl", "observed": "enzyme activity", "mode": "inhibitor", "tested at": "5 µM", "endpoint": "remaining activity", "result": "92.8%"}
{"Compound": "C=CC(=O)Nc1cc(Nc2nccc(Nc3cc(Cl)c(F)cc3C(C)(C)O)n2)c(OC)cc1N1CC[C@@H](N(C)C)C1", "observed": "enzyme activity", "mode": "inhibitor", "tested at": "1 µM", "endpoint": "inhibition", "result": "19%"}
{"Compound": "Nc1cnc(N2CCc3cc(S(=O)(=O)Nc4c(F)cc(Cl)cc4F)cc(N4CCCC4=O)c32)nc1", "observed": "cell-free assay", "technique": "competition with immobilised ligand", "tested at": "1 µM", "endpoint": "remaining binding", "result": "92%"}
{"Compound": "Cn1cnc(Br)c1C1=CN(c2ncnc3[nH]cnc23)CCS1", "observed": "enzyme activity", "mode": "inhibitor", "technique": "radiometric", "tested at": "50 nM", "endpoint": "inhibition", "result": "20.3%"}
{"Compound": "O=C(CSc1nc2nccnc2c(=O)n1CCc1ccccc1)Nc1nccs1", "observed": "enzyme activity", "mode": "inhibitor", "tested at": "10 µM", "endpoint": "inhibition", "result": "-2%"}
{"Compound": "O=c1nc(-c2ccccn2)sc2ccccc12", "observed": "binding", "technique": "competition with immobilised ligand", "tested at": "1 µM", "endpoint": "remaining binding", "result": "92%"}
{"Compound": "CNC(=O)c1cc(Oc2ccc(NC(=O)Nc3ccc(Cl)c(C(F)(F)F)c3)cc2)ccn1", "observed": "enzyme activity", "mode": "inhibitor", "tested at": "10 µM", "endpoint": "inhibition", "result": "66%"}
{"Compound": "O=C1CCc2cc(Nc3cc(OC4CCOCC4)c([N+](=O)[O-])cc3Cl)ccc2N1", "observed": "cell-free assay", "technique": "competition with immobilised ligand", "tested at": "1 µM", "endpoint": "remaining binding", "result": "78%"}
{"Compound": "CCCS(=O)(=O)Nc1ccc(F)c(C(=O)c2c[nH]c3ncc(-c4ccc(Cl)cc4)cc23)c1F", "observed": "enzyme activity", "mode": "inhibitor", "tested at": "1 µM", "endpoint": "inhibition", "result": "< 10%"}
{"Compound": "CC(C)(C)c1nc2c(s1)c1nc(N)ncc1c1ccc(NS(=O)(=O)c3c(F)cccc3F)c(F)c12", "observed": "enzyme activity", "mode": "inhibitor", "technique": "radiometric", "tested at": "1 µM", "endpoint": "remaining activity", "result": "83%"}
{"Compound": "FC(F)c1nc2ccccc2n1-c1nc(N2CCOCC2)nc(N2CCOCC2)n1", "observed": "enzyme activity", "mode": "inhibitor", "tested at": "10 µM", "endpoint": "remaining activity", "result": "82%"}
{"Compound": "COc1ccc2cc(OCC3(C(=O)O)CN(C(=O)c4ccc(F)cc4)C3)ccc2c1", "observed": "cell-free assay", "technique": "competition with immobilised ligand", "tested at": "1 µM", "endpoint": "remaining binding", "result": "76%"}
{"Compound": "Cc1cc(NC(=O)c2cccc3cc(-c4cccc5[nH]nc(N)c45)ccc23)ccc1F", "observed": "enzyme activity", "mode": "inhibitor", "tested at": "0.1 µM", "endpoint": "activity vs control", "result": "103%"}
